# Experimental data: ChEMBL document CHEMBL1212735, “Metronidazole resistance in Prevotella spp. and description of a new nim gene in Prevotella baroniae” (2010)
# Assays:
# Assay type in all cases: functional
# Prevotella nanceiensis [1] = assay: Antimicrobial activity against Prevotella nanceiensis LBN 410 deficient in nimI gene assessed as inhibition of growth after three consecutive subcultures on compound free medium by agar dilution method; settings: Hoylesella nanceiensis
# Summary of the method: (§1)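 Stability of induced resistance: metronidazole-selected isolates were subcultured three consecutive times on drug-free brucella blood agar (5% sheep blood, hemin, vitamin K1) under anaerobic conditions, then MIC was redetermined by CLSI agar dilution. Resistance was called stable if the MIC held within ±1 dilution. Duplicate experiments.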
# Prevotella baroniae [2] = assay: Antimicrobial activity against Prevotella baroniae DSM 16972T expressing nim gene assessed as inhibition of growth at 48 hrs by agar dilution method; settings: Segatella baroniae
# Summary of the method: (§2)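 Metronidazole MIC by agar dilution (CLSI M11-A7) on brucella agar with 5% sheep blood, hemin and vitamin K1. Plates were read after 48 h at 35°C under anaerobic conditions. Susceptible was MIC ≤ 4 μg/ml and resistant MIC ≥ 8 μg/ml (EUCAST). B. fragilis ATCC 25285T and B. thetaiotaomicron ATCC 29741 were run as controls. Duplicate assays.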
# Prevotella bivia [3] = assay: Antimicrobial activity against slow growing colonies of Prevotella bivia LBN 374 deficient in nim gene assessed as inhibition of growth at 48 hrs by agar dilution method; settings: LBN 374, 48 h
# Summary of the method: (§3)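 Metronidazole MIC by agar dilution per CLSI M11-A7 on brucella agar with 5% sheep blood, hemin and vitamin K1. Plates incubated anaerobically at 35°C and read at 48 h, with a second reading after a further 72 h. B. fragilis ATCC 25285T and B. thetaiotaomicron ATCC 29741 served as controls. Done in duplicate; EUCAST breakpoints applied (S ≤4, R ≥8 μg/ml).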
# Prevotella nanceiensis [4] = assay: Antimicrobial activity against slow growing colonies of Prevotella nanceiensis LBP 66 deficient in nim gene assessed as inhibition of growth at 48 hrs by agar dilution method; settings: Hoylesella nanceiensis, LBP 66, 48 h; summary of the method: as §3
# Prevotella bivia [5] = assay: Antimicrobial activity against slow growing colonies of Prevotella bivia LBN 467 deficient in nim gene assessed as inhibition of growth at 48 hrs by agar dilution method; settings: LBN 467, 48 h; summary of the method: as §3
# Prevotella bivia [6] = assay: Antimicrobial activity against slow growing colonies of Prevotella bivia LBP 52 deficient in nim gene assessed as inhibition of growth at 48 hrs by agar dilution method; settings: LBP 52, 48 h; summary of the method: as §3
# Prevotella baroniae [7] = assay: Antimicrobial activity against Prevotella baroniae LBN 432 expressing nimI gene assessed as inhibition of growth after three consecutive subcultures on compound free medium by agar dilution method; settings: Segatella baroniae; summary of the method: as §1
# Prevotella baroniae [8] = assay: Antimicrobial activity against Prevotella baroniae LBN 432 expressing nim gene assessed as inhibition of growth at 48 hrs by agar dilution method; settings: Segatella baroniae, LBN 432, 48 h; summary of the method: as §2
# Prevotella bivia [9] = assay: Antimicrobial activity against Prevotella bivia LBN 478 deficient in nim gene assessed as inhibition of growth at 48 hrs by agar dilution method; settings: LBN 478, 48 h; summary of the method: as §2
# Prevotella baroniae [10] = assay: Antimicrobial activity against Prevotella baroniae LBN 430 expressing nimI gene assessed as inhibition of growth after several passages on plates containing increasing concentrations of compound by agar dilution method; settings: Segatella baroniae
# Summary of the method: (§4)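 Induction of metronidazole resistance: bacterial suspensions inoculated onto brucella blood agar (5% sheep blood, hemin, vitamin K1) containing metronidazole at increasing concentrations, grown anaerobically at 37°C. Colonies growing at the highest concentration were retested for MIC by CLSI agar dilution on the same agar. Duplicate experiments.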
# Prevotella bivia [11] = assay: Antimicrobial activity against slow growing colonies of Prevotella bivia LBP 38 deficient in nim gene assessed as inhibition of growth at 48 hrs by agar dilution method; settings: LBP 38, 48 h; summary of the method: as §3
# Prevotella bivia [12] = assay: Antimicrobial activity against slow growing colonies of Prevotella bivia LBP 69 deficient in nim gene assessed as inhibition of growth at 48 hrs by agar dilution method; settings: LBP 69, 48 h; summary of the method: as §3
# Prevotella nanceiensis [13] = assay: Antimicrobial activity against slow growing colonies of Prevotella nanceiensis LBN 410 deficient in nim gene assessed as inhibition of growth at 48 hrs by agar dilution method; settings: Hoylesella nanceiensis, LBN 410, 48 h; summary of the method: as §3
# Prevotella bivia [14] = assay: Antimicrobial activity against slow growing colonies of Prevotella bivia LBP 51 deficient in nim gene assessed as inhibition of growth at 48 hrs by agar dilution method; settings: LBP 51, 48 h; summary of the method: as §3
# Prevotella bivia [15] = assay: Antimicrobial activity against Prevotella bivia LBP 4 deficient in nim gene assessed as inhibition of growth at 48 hrs by agar dilution method; settings: LBP 4, 48 h; summary of the method: as §2
# Prevotella bivia [16] = assay: Antimicrobial activity against slow growing colonies of Prevotella bivia LBN 371 deficient in nim gene assessed as inhibition of growth at 48 hrs by agar dilution method; settings: LBN 371, 48 h; summary of the method: as §3
# Prevotella bivia [17] = assay: Antimicrobial activity against Prevotella bivia LBN 339 deficient in nim gene assessed as inhibition of growth at 48 hrs by agar dilution method; settings: LBN 339, 48 h; summary of the method: as §2
# Prevotella bivia [18] = assay: Antimicrobial activity against slow growing colonies of Prevotella bivia LBP 78 deficient in nim gene assessed as inhibition of growth at 48 hrs by agar dilution method; settings: LBP 78, 48 h; summary of the method: as §3
# Prevotella baroniae [19] = assay: Antimicrobial activity against Prevotella baroniae LBN 475 expressing nimI gene assessed as inhibition of growth after several passages on plates containing increasing concentration of compound by agar dilution method; settings: Segatella baroniae; summary of the method: as §4
# Prevotella bivia [20] = assay: Antimicrobial activity against slow growing colonies of Prevotella bivia LBN 333 deficient in nim gene assessed as inhibition of growth at 48 hrs by agar dilution method; settings: LBN 333, 48 h
# Summary of the method: (§5)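 Slowly growing colonies inside the Etest inhibition zone, seen after prolonged incubation (an additional 72 h after the 48 h reading), were subcultured without antibiotic. They were then retested for metronidazole MIC by agar dilution on supplemented brucella blood agar under anaerobic conditions.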
# Prevotella bivia [21] = assay: Antimicrobial activity against slow growing colonies of Prevotella bivia LBN 343 deficient in nim gene assessed as inhibition of growth at 48 hrs by agar dilution method; settings: LBN 343, 48 h; summary of the method: as §5
# Prevotella bivia [22] = assay: Antimicrobial activity against slow growing colonies of Prevotella bivia LBN 336 deficient in nim gene assessed as inhibition of growth at 48 hrs by agar dilution method; settings: LBN 336, 48 h; summary of the method: as §5
# Prevotella baroniae [23] = assay: Antimicrobial activity against Prevotella baroniae LBP19 expressing nimI gene assessed as inhibition of growth after three consecutive subcultures on compound free medium by agar dilution method; settings: Segatella baroniae; summary of the method: as §1
# Bacteroides fragilis = assay: Antimicrobial activity against Bacteroides fragilis ATCC 25285T deficient in nimI gene assessed as inhibition of growth after several passages on plates containing increasing concentration of compound by agar dilution method; summary of the method: as §4
# Prevotella nanceiensis [24] = assay: Antimicrobial activity against slow growing colonies of Prevotella nanceiensis LBN 297 deficient in nim gene assessed as inhibition of growth at 48 hrs by agar dilution method; settings: Hoylesella nanceiensis, LBN 297, 48 h; summary of the method: as §3
# Prevotella bivia [25] = assay: Antimicrobial activity against Prevotella bivia LBN 371 deficient in nim gene assessed as inhibition of growth at 48 hrs by agar dilution method; settings: LBN 371, 48 h; summary of the method: as §2
# Prevotella bivia [26] = assay: Antimicrobial activity against Prevotella bivia LBN 467 deficient in nimI gene assessed as inhibition of growth after three consecutive subcultures on compound free medium by agar dilution method
# Summary of the method: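 Resistance induction: bacterial suspensions were plated on supplemented brucella blood agar with rising metronidazole concentrations. Colonies from the highest concentration were tested by agar dilution. MIC was then redetermined after three consecutive subcultures on drug-free agar. Resistance counted as stable if the MIC held within ±1 dilution. Anaerobic growth at 37°C. Duplicate experiments.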
compound,measurement,setting,value
Cc1ncc([N+](=O)[O-])n1CCO [METRONIDAZOLE],MIC,Prevotella nanceiensis [1],256 µg/mL
same,MIC,Prevotella baroniae [2],2 µg/mL
same,MIC,Prevotella bivia [3],8 µg/mL
same,MIC,Prevotella nanceiensis [4],8 µg/mL
same,MIC,Prevotella bivia [5],32 µg/mL
same,MIC,Prevotella bivia [6],16 µg/mL
same,MIC,Prevotella baroniae [7],64 µg/mL
same,MIC,Prevotella baroniae [8],2 µg/mL
same,MIC,Prevotella bivia [9],4 µg/mL
same,MIC,Prevotella baroniae [10],128 µg/mL
same,MIC,Prevotella bivia [11],8 µg/mL
same,MIC,Prevotella bivia [12],8 µg/mL
same,MIC,Prevotella nanceiensis [13],32 µg/mL
same,MIC,Prevotella bivia [14],32 µg/mL
same,MIC,Prevotella bivia [15],2 µg/mL
same,MIC,Prevotella bivia [16],32 µg/mL
same,MIC,Prevotella bivia [17],2 µg/mL
same,MIC,Prevotella bivia [18],8 µg/mL
same,MIC,Prevotella baroniae [19],256 µg/mL
same,MIC,Prevotella bivia [20],32 µg/mL
same,MIC,Prevotella bivia [21],16 µg/mL
same,MIC,Prevotella bivia [22],32 µg/mL
same,MIC,Prevotella baroniae [23],128 µg/mL
same,MIC,Bacteroides fragilis,256 µg/mL
same,MIC,Prevotella nanceiensis [24],16 µg/mL
same,MIC,Prevotella bivia [25],4 µg/mL
same,MIC,Prevotella bivia [26],> 256 µg/mL
